Reference: ChEMBL document CHEMBL1156736, “Multidentate small-molecule inhibitors of vaccinia H1-related (VHR) phosphatase decrease proliferation of cervix cancer cells” (J Med Chem, 2009)
Activity calls are given as the source filed them. The calls are words filed in the database; no cut-off is given here.

Legend:
Ca-Ski = experiment: Antiproliferative activity against human CaSki cells at 20 uM after 24 hrs by [3H]thymidine incorporation assay relative to control; assay type: functional
Summary of the method: (§1)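 5×10^4 cells in DMEM complete medium exposed 24 h to 20 μM inhibitor or DMSO vehicle; [3H]thymidine ([…]) added for final 4 h, cells harvested onto glass fiber filters, radioactivity by scintillation counting; expressed relative to DMSO control; mean ± SD of three independent experiments.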

[1] = target: T1, M-phase inducer phosphatase 1 (Homo sapiens, UniProt P30304); experiment: Inhibition of recombinant Cdc25a
T1 sequence (P30304 whole entry): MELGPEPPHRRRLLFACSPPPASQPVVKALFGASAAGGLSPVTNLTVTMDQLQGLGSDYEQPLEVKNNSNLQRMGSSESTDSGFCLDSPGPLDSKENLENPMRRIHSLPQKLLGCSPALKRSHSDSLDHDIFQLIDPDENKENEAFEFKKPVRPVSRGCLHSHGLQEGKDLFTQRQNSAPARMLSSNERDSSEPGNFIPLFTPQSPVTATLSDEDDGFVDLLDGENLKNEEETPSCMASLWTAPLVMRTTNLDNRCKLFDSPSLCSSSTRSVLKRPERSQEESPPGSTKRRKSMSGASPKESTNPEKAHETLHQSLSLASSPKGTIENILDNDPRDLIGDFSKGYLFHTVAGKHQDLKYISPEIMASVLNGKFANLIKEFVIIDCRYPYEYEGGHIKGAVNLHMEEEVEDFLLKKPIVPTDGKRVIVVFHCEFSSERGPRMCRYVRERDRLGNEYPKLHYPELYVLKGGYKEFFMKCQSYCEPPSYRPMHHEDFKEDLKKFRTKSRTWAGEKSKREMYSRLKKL

HeLa [2] = experiment: Antiproliferative activity against human HeLa cells at 20 uM after 24 hrs by Trypan blue assay; assay type: functional
Summary of the method: (§2)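 10^5 cells (HeLa in DMEM/10% FCS; primary normal keratinocytes from hysterectomy tissue, trypsin-EDTA dispersed, in K-SFM with EGF, pituitary hormone) treated 24 h with 20 μM inhibitor or DMSO; trypsinized and counted with trypan blue in a counting chamber; cell numbers as percentage of DMSO control; mean ± SD, three independent experiments.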

Keratinocyte = experiment: Cytotoxicity against human keratinocytes at 20 uM after 24 hrs by Trypan blue assay; assay type: functional, cell-based; summary of the method: as §2
HeLa [3] = experiment: Antiproliferative activity against human HeLa cells at 20 uM after 24 hrs by [3H]thymidine incorporation assay relative to control; assay type: functional; summary of the method: as §1

Question: How did the Activity (Ca-Ski) turn out when `O=C1/C(=C/c2cn(-c3ccccc3)nc2-c2ccc(OCc3ccc(Cl)cc3)cc2)SC(=S)N1CCS(=O)(=O)O` was run?
Answer: Its Activity is greater than 50%.

Question: What about the IC50 [1] of the same molecule?
Answer: Its IC50 is 2400 nM.

Question: And the Activity (HeLa [2])?
Answer: The Activity was “Active”.

Question: And the Activity (Keratinocyte)?
Answer: The Activity was “Not toxic”.

Question: What about the Activity (HeLa [3]) of the same molecule?
Answer: The Activity was “<=30%”.
